An excerpt weighted towards active compounds, which were near 2.7% of everything screened.
MC4R antag cAMP = MC4R antagonists of cAMP signaling, primary screen, cell-based, TR-FRET, antagonist arm of biased-ligand search; 360,000 tested, 0.48% active; MC4R-expressing cells, MTII-stimulated cAMP, LANCE TR-FRET; inhibition, % at 6.5 µM; Melanocortin receptor 4 (Homo sapiens), P32245; AID 540295, 2011;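 active = inhibition above its plate's cutoff, the mean of tested wells on that plate plus 3 SD, cut at about 29% in these data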;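 also: 0% = Melanotan II alone and 100% = Melanotan II plus saturating MCL0020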
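System: U2OS cells stably expressing human melanocortin 4 receptor (MC4R). Reagent: Melanotan II challenge after compound preincubation. Doses: 6.5 µM. Times: 30-min compound, 1-h challenge, 1-h detection, room temperature. Measured by: TR-FRET with Eu-cAMP and labeled anti-cAMP, 671 nm. Replicates: singlicate.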
NR2E3 ag-1 = NR2E3 agonists in two-hybrid cells, primary screen, cell-based, luminescence, CHO-S, Gal4-NCOR/VP16-NR2E3. Photoreceptor-specific nuclear receptor (Homo sapiens), Q9Y5X4. luciferase. inhibition of corepressor binding, % at 3.98 µM. 360,000 tested, 0.35% active. AID 602229, 2012;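 active = inhibition above the mean of all tested compounds plus 3 SD, cut at about 70% in these data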;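 also: 0% = DMSO with NR2E3 transfected cells and 100% = cells lacking NR2E3 construct; higher means lower luciferase signal from less NR2E3 corepressor binding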
PG9 Ab binder = binders of HIV-1 gp120 antibody PG9, primary screen, biochemical, TR-FRET. HIV-1 gp120 / PG9 antibody interaction. inhibition, % at 6.7 µM. 360,000 tested, 0.43% active. TR-FRET gp120-PG9 antibody binding. AID 624416, 2012; in the data active = inhibition above about 8.5%
Rev-erbA mod = modulators of Rev-erb alpha DNA binding, primary screen, biochemical, FITC-DNA, fluorescence polarization, uHTS; Rev-erbα–FITC-DNA binding, 90 min; AID 1259318, 2017; Nuclear receptor subfamily 1 group D member 1 (Homo sapiens), P20393; activity, % at 10 µM; 370,000 tested, 0.79% active;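 active = activity above about 14%, limit read from the data; passing the limit was not always enough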;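 also: 0% = DMSO wells with 35 nM protein and 100% = DMSO wells with 750 nM protein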
Target sequence (P20393 whole entry, looked up): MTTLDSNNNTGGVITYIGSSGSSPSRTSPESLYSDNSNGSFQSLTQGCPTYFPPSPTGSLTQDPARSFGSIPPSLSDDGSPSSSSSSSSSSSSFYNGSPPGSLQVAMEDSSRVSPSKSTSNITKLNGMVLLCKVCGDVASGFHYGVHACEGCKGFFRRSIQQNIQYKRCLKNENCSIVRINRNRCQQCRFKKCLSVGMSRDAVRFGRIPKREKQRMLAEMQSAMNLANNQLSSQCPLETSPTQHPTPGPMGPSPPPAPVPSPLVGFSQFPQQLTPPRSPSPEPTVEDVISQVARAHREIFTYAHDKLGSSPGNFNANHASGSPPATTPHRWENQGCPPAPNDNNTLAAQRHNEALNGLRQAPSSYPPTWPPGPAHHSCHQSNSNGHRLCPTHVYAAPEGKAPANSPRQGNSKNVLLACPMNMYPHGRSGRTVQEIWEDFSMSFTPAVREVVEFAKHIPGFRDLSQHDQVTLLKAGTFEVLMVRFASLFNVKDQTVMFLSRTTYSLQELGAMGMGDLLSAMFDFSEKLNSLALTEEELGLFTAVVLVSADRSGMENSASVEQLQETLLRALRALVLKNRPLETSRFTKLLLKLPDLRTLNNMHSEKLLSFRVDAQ
MC4R barr agon = MC4R agonists recruiting beta-arrestin, primary screen, cell-based, luminescence, agonist arm of biased-ligand search; AID 540308, 2011; 360,000 tested, 0.98% active; U2OS MC4R beta-arrestin complementation; percent of melanotan II response, DMSO zero; Melanocortin receptor 4 (Homo sapiens), P32245; activation, % at 8.9 µM;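 active = activation above a per-plate cutoff, the mean activation of sample wells on that plate plus 3 SD, cut at about 8% in these data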
NR2E3 ag-2 = inhibitors of NR2E3-RetCOR corepressor binding, primary screen, NR2E3 agonist project, biochemical, TR-FRET, GST-NR2E3, biotin-RetCOR | 320,000 tested, 0.12% active | 1536-well | inhibition of corepressor binding, % at 4.78 µM | Photoreceptor-specific nuclear receptor (Homo sapiens), Q9Y5X4;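 active = percent inhibition above the cutoff of mean plus 3 SD of all tested compounds, set per screening campaign, cut at about 20% in these data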;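 also: 0% = DMSO wells and 100% = biotin wells as full block of FRET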
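Assay system: NR2E3–RetCOR corepressor complex. Quantity: 1.35 nM GST-NR2E3. Buffer or medium: pH 7.5 Tris-based buffer. Reagent: biotinylated RetCOR corepressor at 7 nM final. Schedule: 5 h at 4 °C. Detection: TR-FRET, emission read at 617 and 671 nm. Replicates: one well per compound, singlicate testing.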
cAMP nonselect = nonselective cAMP signaling inhibitors, parental cells, counter-screen for MC4R biased antagonist project, cell-based, TR-FRET, U2OS, forskolin, triplicate; shares compounds with MC4R antag cAMP; AID 602193, 2012; 1,600 tested, 26% active; inhibition, % at 6.5 µM; LANCE TR-FRET;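 active = mean inhibition over triplicates above the low-control well mean plus 3 SD, set per campaign, cut at about 13% in these data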;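 also: signal is single emission at 671 nm which falls as cellular cAMP rises; 0% = forskolin-stimulated wells and 100% = buffer without forskolin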
MC4R cAMP antag = MC4R cAMP antagonists, retest, confirmation, cell-based, TR-FRET; inhibition, % at 6.5 µM; shares compounds with MC4R antag cAMP; MC4R-expressing cells, MTII-stimulated cAMP; 1,600 tested, 27% active; AID 602195, 2012; in the data active = inhibition above about 29%;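 also: 0% = agonist stimulated wells alone and 100% = agonist stimulated wells plus saturating reference antagonist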
* = called active by the depositor.

What do the screens show for `COC(=O)CC(c1ccc(C#N)cc1)n1c(C)ccc1C` (centres undefined)?
MC4R antag cAMP: 9.2; NR2E3 ag-1: -18.1; PG9 Ab binder: 1.5; Rev-erbA mod: 0.7; MC4R barr agon: -2.5; NR2E3 ag-2: -1.0

Results for COC(=O)c1cc([N+](=O)[O-])c(-n2ccnc2)c([N+](=O)[O-])c1 ?
MC4R antag cAMP: 30.6*; NR2E3 ag-1: -10.3; PG9 Ab binder: -0.9; Rev-erbA mod: -1.9; MC4R barr agon: -0.3; NR2E3 ag-2: -1.3; cAMP nonselect: -3.3; MC4R cAMP antag: -0.3

What do the screens show for `Fc1ccc(-c2nc3c4ccccc4ccn3c2Cc2cccc(Cl)c2)cc1`?
NR2E3 ag-1: -35.8; PG9 Ab binder: 1.4; Rev-erbA mod: -0.6

How did Cc1onc(-c2c(F)cccc2Cl)c1C(=O)Nc1nccs1 do in these assays?
MC4R antag cAMP: 9.1; NR2E3 ag-1: -12.7; PG9 Ab binder: -0.4; Rev-erbA mod: 0.9; MC4R barr agon: -1.6; NR2E3 ag-2: 0.2

What do the screens show for `CC(NC(=O)COC(=O)CNS(=O)(=O)/C=C/c1ccccc1)c1ccccc1` (centres undefined)?
MC4R antag cAMP: 29.7*; NR2E3 ag-1: -10.8; PG9 Ab binder: -1.0; Rev-erbA mod: -0.9; MC4R barr agon: 1.9; NR2E3 ag-2: -0.6; cAMP nonselect: 11.9; MC4R cAMP antag: 22.8

Results for Cc1cc(Sc2nc(N)ncc2[N+](=O)[O-])ncn1 ?
MC4R antag cAMP: 40.4*; NR2E3 ag-1: 0.8; PG9 Ab binder: -1.8; Rev-erbA mod: -6.5; MC4R barr agon: -1.7; NR2E3 ag-2: 3.5; cAMP nonselect: 20.4*; MC4R cAMP antag: 34.6*

Results for COc1ccc(S(=O)(=O)NCc2cccnc2)cc1OC ?
MC4R antag cAMP: 17.8; NR2E3 ag-1: 6.5; PG9 Ab binder: -0.5; Rev-erbA mod: -0.3; MC4R barr agon: 0.4; NR2E3 ag-2: -1.1

What do the screens show for `Cc1nc(-c2cccc(NC(=O)c3ccc(Cl)c(S(=O)(=O)N4CCCC4)c3)c2)cs1`?
MC4R antag cAMP: 31.4*; NR2E3 ag-1: -5.7; PG9 Ab binder: 0.7; Rev-erbA mod: 0.8; MC4R barr agon: -1.3; cAMP nonselect: 4.4; MC4R cAMP antag: -12.4

What do the screens show for `CN(C)C(=O)c1cn(-c2ccc(Cl)cc2)c(=O)c2ccccc12`?
MC4R antag cAMP: 32.1*; NR2E3 ag-1: -3.5; PG9 Ab binder: -2.6; Rev-erbA mod: -3.3; MC4R barr agon: -2.2; NR2E3 ag-2: 5.0; cAMP nonselect: -1.5; MC4R cAMP antag: -14.8

What do the screens show for `Cc1cc(C)c(NC(=O)C2CC(=O)N(C3CCCC3)C2)c(C)c1` (centres undefined)?
MC4R antag cAMP: 2.1; NR2E3 ag-1: 5.0; PG9 Ab binder: 0.8; Rev-erbA mod: -3.2; MC4R barr agon: 1.2

How did O=C(O)c1cnn(-c2nc(-c3ccc(Cl)cc3)cs2)c1C(F)(F)F do in these assays?
MC4R antag cAMP: 31.4*; NR2E3 ag-1: -87.3; PG9 Ab binder: 5.9; Rev-erbA mod: -4.8; MC4R barr agon: -1.1; NR2E3 ag-2: -1.1; cAMP nonselect: 4.1; MC4R cAMP antag: 17.9

What do the screens show for `CC1=NNC(=O)/C1=C\c1cn(-c2ccccc2)nc1-c1ccccc1`?
MC4R antag cAMP: 51.1*; NR2E3 ag-1: -3.5; PG9 Ab binder: -0.1; Rev-erbA mod: -1.0; MC4R barr agon: -3.9; NR2E3 ag-2: 3.7; cAMP nonselect: 26.2*; MC4R cAMP antag: 56.7*

What do the screens show for `COCCCC1CCN(Cc2nc(-c3ccccc3)no2)CC1`?
MC4R antag cAMP: 29.9*; NR2E3 ag-1: -20.9; PG9 Ab binder: -1.1; Rev-erbA mod: 1.0; MC4R barr agon: 1.5; NR2E3 ag-2: 1.8; cAMP nonselect: -0.4; MC4R cAMP antag: -7.0

Results for Cc1ccc(NC(=O)CNC(=O)OCc2ccccc2)cc1C ?
MC4R antag cAMP: -1.7; NR2E3 ag-1: -27.4; PG9 Ab binder: -1.3; Rev-erbA mod: -2.4; MC4R barr agon: -2.0; NR2E3 ag-2: -3.8

Results for COc1ccc(S[C@]2(C(=O)N3CCCC3)CC(=O)N[C@@H]2c2ccc(OC)cc2)cc1 ?
Rev-erbA mod: 1.9

Results for CCCCNC(=O)CN1C(=O)CSc2ccc(S(=O)(=O)N3CCOCC3)cc21 ?
MC4R antag cAMP: 55.0*; NR2E3 ag-1: -14.7; PG9 Ab binder: -0.5; Rev-erbA mod: 4.7; MC4R barr agon: -0.3; cAMP nonselect: -1.8; MC4R cAMP antag: -14.6

What do the screens show for `Cc1cccc(NC(=O)Cn2cnc(S(=O)(=O)N3CCCC3)c2)c1C`?
MC4R antag cAMP: 10.7; NR2E3 ag-1: -5.7; PG9 Ab binder: -0.8; Rev-erbA mod: -2.4; MC4R barr agon: -3.3; NR2E3 ag-2: 1.6

Results for CCC(=O)c1ccc(NC(C)=O)cc1O ?
MC4R antag cAMP: -7.9; NR2E3 ag-1: 8.4; PG9 Ab binder: -0.9; Rev-erbA mod: -2.2; MC4R barr agon: 1.1; NR2E3 ag-2: 0.6

What do the screens show for `CC1(C)C(=O)Nc2ccccc2N1C(=O)COC(=O)c1cc(S(C)(=O)=O)ccc1Cl`?
MC4R antag cAMP: 22.5; NR2E3 ag-1: -10.5; PG9 Ab binder: 0.6; Rev-erbA mod: 1.2; MC4R barr agon: -1.7

What do the screens show for `COc1cccc(NC(=O)Cn2cc(C(=O)C3CC3)c3ccccc32)c1`?
MC4R antag cAMP: -0.5; NR2E3 ag-1: -4.0; PG9 Ab binder: 0.8; Rev-erbA mod: -2.4; MC4R barr agon: -0.9; NR2E3 ag-2: 2.1

How did COc1cccc(CNC(=O)c2cc(COc3c(F)cccc3F)on2)c1 do in these assays?
MC4R antag cAMP: -3.0; NR2E3 ag-1: -40.2; PG9 Ab binder: -0.9; Rev-erbA mod: -4.8; MC4R barr agon: 2.8; NR2E3 ag-2: 1.6

Screening data (PubChem)
